{"data": "Published values gathered from unrelated publications", "target": "Activin receptor type-1-like (ACVRL1, Homo sapiens, UniProt P37023)", "note": "Compare with care: the assays were run in different laboratories."}
{"SMILES": "Cc1cnc(NC2CCOCC2)nc1-n1cnc(C(=O)NC(CN)c2cc(F)cc(Cl)c2)c1 (stereo not shown)", "observed": "enzyme activity", "action": "inhibitor", "method": "radiometric", "concentration": "1 µM", "endpoint": "remaining activity", "result": "100%"}
{"SMILES": "COc1cc(Nc2c(C#N)cnc3cc(OCCCN4CCN(C)CC4)c(OC)cc23)c(Cl)cc1Cl", "observed": "cell-free assay", "concentration": "0.5 µM", "endpoint": "remaining signal", "result": "67.6%"}
{"SMILES": "CO[C@@H](C)c1c(Nc2ccc([C@H](N(C)C(=O)C3CCS(=O)(=O)CC3)C(F)(F)F)cc2)cnc2cc(Cl)nn12", "observed": "cell-free assay", "method": "competition with immobilised ligand", "concentration": "1 µM", "endpoint": "remaining binding", "result": "100%"}
{"SMILES": "CC(C)(C)c1nc2c(s1)c1nc(N)ncc1c1ccc(NS(=O)(=O)c3c(F)cccc3F)c(F)c12", "observed": "enzyme activity", "action": "inhibitor", "method": "radiometric", "concentration": "1 µM", "endpoint": "remaining activity", "result": "87%"}
{"SMILES": "C[C@H](c1cccc(C#N)c1)n1cc(Cl)cc(C(N)=O)c1=N", "observed": "cell-free assay", "method": "competition with immobilised ligand", "concentration": "1 µM", "endpoint": "remaining binding", "result": "93%"}
{"SMILES": "O=C(Nc1cnn(-c2csc(C(=O)NC3COC3)c2)c1)Nc1c(F)cccc1Cl", "observed": "enzyme activity", "action": "inhibitor", "concentration": "5 µM", "endpoint": "remaining activity", "result": "120%"}
{"SMILES": "Cc1ccc(C(=O)NCc2ccsc2)cc1C#Cc1cn(C(C)C)c2ncnc(N)c12", "observed": "enzyme activity", "action": "inhibitor", "concentration": "1 µM", "endpoint": "activity vs control", "result": "94%"}
{"SMILES": "N#CCCc1ccc2c(c1)-c1[nH]c3ccc([N+](=O)[O-])cc3c1CC(=O)N2", "observed": "cell-free assay", "concentration": "0.5 µM", "endpoint": "remaining signal", "result": "53.6%"}
{"SMILES": "CC(C)(O)[C@H]1CC[C@H](Nc2ccc3ncc(-c4cccc(C(F)(F)F)c4)n3n2)CC1", "observed": "enzyme activity", "action": "inhibitor", "concentration": "1 µM", "endpoint": "remaining activity", "result": "66.7%"}
{"SMILES": "CCS(=O)(=O)c1cc2cc(C[C@](O)(CC(C)(C)c3ccc(F)cc3C(N)=O)C(F)(F)F)[nH]c2cn1", "observed": "cell-free assay", "method": "competition with immobilised ligand", "concentration": "1 µM", "endpoint": "remaining binding", "result": "100%"}
{"SMILES": "COc1cc2c(N3CCN(C(=O)Nc4ccc(OC(C)C)cc4)CC3)ncnc2cc1OCCCN1CCCCC1", "observed": "cell-free assay", "concentration": "0.5 µM", "endpoint": "remaining signal", "result": "102%"}
{"SMILES": "CN1CC(Oc2cnc(C#N)cc2-c2ccn3nc(NC(=O)C4CC4)cc3c2)C1", "observed": "enzyme activity", "action": "inhibitor", "concentration": "1 µM", "endpoint": "inhibition", "result": "4%"}
{"SMILES": "CC(=O)c1c(NS(C)(=O)=O)c2cc(-c3ccc(Cl)cc3)c(-c3ccc(Cl)cc3Cl)nc2n(C)c1=O", "observed": "cell-free assay", "method": "competition with immobilised ligand", "concentration": "1 µM", "endpoint": "remaining binding", "result": "100%"}
{"SMILES": "CCN(CC)CCNC(=O)c1c(C)[nH]c(/C=C2\\C(=O)Nc3ccc(F)cc32)c1C", "observed": "cell-free assay", "concentration": "0.5 µM", "endpoint": "remaining signal", "result": "112%"}
{"SMILES": "Cc1nccc(COC(=O)N2C[C@@H]3[C@@H](CNC(=O)c4ccc5[nH]nnc5c4)[C@@H]3C2)n1", "observed": "binding", "method": "competition with immobilised ligand", "concentration": "1 µM", "endpoint": "remaining binding", "result": "100%"}
{"SMILES": "Nc1ncnc2occ(-c3ccc(NC(=O)Nc4cc(C(F)(F)F)ccc4F)cc3)c12", "observed": "cell-free assay", "concentration": "20 µM", "endpoint": "remaining signal", "result": "100%"}
